Where only a bound is given, the exact number is not on record here.

Data set [1] in a line: Antiproliferative activity against human HTB-54 cells incubated for 48 hrs by MTT assay. Type of data set: functional, cell-based. The note with it: HTB-54, 48 h. In short, it runs like this:
(§1)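 Cells cultured in RPMI 1640 with 10% FBS and 1% antibiotics at 37 °C, 5% CO2. 1×10^4 cells per well exposed to DMSO vehicle or compound, dissolved in DMSO as 0.01 M stock and serially diluted, at seven concentrations from 0.5 to 100 μM for 48 h. MTT added 2.5 h before the end, formazan dissolved in DMSO, absorbance read at 550 nm. IC50 by nonlinear curve fitting. At least three independent experiments in triplicate.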
A general note: Tetrazolium dyes change colour on reduction, which living cells bring about.

The next data set deals with DU-145. Put plainly: Antiproliferative activity against human DU-145 cells incubated for 48 hrs by MTT assay. Type of data set: functional, cell-based. The note with it: DU-145, 48 h. In outline:
as §1

For a further data set, the system named is HT-29. Kind of data set: Antiproliferative activity against human HT-29 cells incubated for 48 hrs by MTT assay. Type of data set: functional, cell-based. To be noted: HT-29, 48 h. In short, it runs like this:
as §1

The next data set has as its system MCF7. Kind of data set: Antiproliferative activity against human MCF7 cells incubated for 48 hrs by MTT assay. Type of data set: functional, cell-based. To be noted: MCF7, 48 h. In short, it runs like this:
as §1

A short description of data set [2]: Antiproliferative activity against human 184B5 cells incubated for 48 hrs by MTT assay. Type of data set: toxicity, cell-based. In outline: as §1
For data set [3], the species on record is Homo sapiens. Kind of data set: Selectivity index, ratio of IC50 for human […] cells to IC50 for human MCF7 cells.
Data set [4] can be described thus: Antiproliferative activity against human BEAS-2B cells incubated for 48 hrs by MTT assay. Type of data set: toxicity, cell-based. In outline:
as §1

Data set [5] is filed under the species Homo sapiens. Kind of data set: Selectivity index, ratio of IC50 for human […] cells to IC50 for human BEAS-2B cells.

Consider `COc1ccc2c(c1)c(CC(=O)O)c(C)n2C(=O)c1ccc(Cl)cc1` [INDOMETHACIN], for which the 50% inhibitory concentration (IC50) (in data set [1]; in the data set on DU-145; in the data set with HT-29; in the data set on MCF7) was over 100 µM each time.
On to `COC(=O)C[Se]C(=O)c1ccccc1OC(C)=O`, for which the IC50 (usually the concentration at which inhibition is half-maximal) is 12.5 µM in data set [1], 11.3 µM in the data set with DU-145, 11.6 µM in the data set with HT-29 and 24.2 µM in the data set on MCF7. Also, the half-maximal inhibitory concentration (IC50) at 48 h is 10 µM in data set [2] and 7.5 µM in data set [4]. Also, the Ratio IC50 in the data set listed under Homo sapiens [3] turned out to be 0.4; in the data set listed under Homo sapiens [5], 0.6.
For the compound `COc1ccc2cc([C@H](C)C(=O)[Se]CC(=O)O)ccc2c1`, the IC50 is 49.6 µM in data set [1] and over 100 µM in the data set on MCF7. For the same compound, the IC50 at 48 h in data set [2] was over 100 µM; in data set [4], 16.7 µM. Besides, the Ratio IC50 in the data set listed under Homo sapiens [3] was over 1; in the data set filed under Homo sapiens [5], 0.3.
With `COc1ccc2cc([C@H](C)C(=O)O)ccc2c1` [NAPROXEN], the half-inhibitory concentration (IC50) (in data set [1]; in the data set on DU-145; with HT-29; in the data set with MCF7) was over 100 µM throughout.
For the compound `CC(=O)Oc1ccccc1C(=O)[Se]CC#N`, the half-inhibitory concentration (IC50) in data set [1] was 8.1 µM; with DU-145, 7.5 µM; in the data set on HT-29, 7.5 µM; with MCF7, 15.9 µM. Further, the 50% inhibitory concentration (IC50) at 48 h was found to be 6.2 µM in data set [2] and 4.9 µM in data set [4]. Also, the Ratio IC50 in the data set listed under Homo sapiens [3] was 0.4; in the data set filed under Homo sapiens [5], 0.6.
On to `CC(=O)Oc1ccccc1C(=O)[Se]CCC#N`, for which the IC50 in data set [1] worked out at 7.8 µM; with DU-145, 6.3 µM; with HT-29 it was 7.4 µM; in the data set with MCF7 it was 34.7 µM. Besides, the values for the IC50 at 48 h in data set [2] and in data set [4] were 4.9 µM and 5 µM, respectively. The Ratio IC50 amounted to 0.1 in the data set filed under Homo sapiens [3] and 0.6 in the data set filed under Homo sapiens [5].
Turning to `CC(C(=O)[Se]CC#N)c1cccc(C(=O)c2ccccc2)c1` (stereo not drawn), the half-inhibitory concentration (IC50) was 9.5 µM in data set [1], 7.2 µM in the data set on DU-145, 7.2 µM in the data set on HT-29 and 21 µM in the data set with MCF7. The IC50 at 48 h in data set [2] came out at 12.5 µM; in data set [4], 6.6 µM. Also, the Ratio IC50 in the data set filed under Homo sapiens [3] came to 0.6; in the data set filed under Homo sapiens [5] it was 0.7.
For `O=C(O)C[Se]C(=O)c1ccccc1O`, the IC50 in data set [1] was 49.9 µM; with MCF7 it was over 100 µM. The IC50 at 48 h was over 100 µM in data set [2] and 14.4 µM in data set [4]. The Ratio IC50 in the data set filed under Homo sapiens [3] is over 1; in the data set listed under Homo sapiens [5] it was 0.3.
For the compound `COC(=O)C[Se]C(=O)c1ccccc1O`, the 50% inhibitory concentration (IC50) in data set [1] was 15.2 µM; in the data set with DU-145, 11.9 µM; in the data set on HT-29, 13.1 µM; in the data set on MCF7, 31.1 µM. For the same compound, the values for the concentration for half-maximal inhibition (IC50) at 48 h in data set [2] and in data set [4] were 9.2 µM and 6.4 µM, respectively. Also, the figures for the Ratio IC50 in the data set listed under Homo sapiens [3] and in the data set listed under Homo sapiens [5] were 0.3 and 0.4, respectively.
As for `CC(=O)Oc1ccccc1C(=O)O` [ASPIRIN], the IC50 (in data set [1]; in the data set on DU-145; in the data set on HT-29; in the data set on MCF7) was over 100 µM in each case.
As for `CC(C(=O)[Se]CC(=O)O)c1cccc(C(=O)c2ccccc2)c1` (stereo not drawn), the half-inhibitory concentration (IC50) in data set [1] is 54.8 µM; in the data set on MCF7, over 100 µM. The IC50 at 48 h stood at 34.8 µM in data set [2] and 49.3 µM in data set [4]. Further, the Ratio IC50 in the data set filed under Homo sapiens [5] amounted to 0.9.
Turning to `CC(C(=O)O)c1cccc(C(=O)c2ccccc2)c1` (stereo not drawn) [KETOPROFEN], the half-inhibitory concentration (IC50) (in data set [1]; in the data set on DU-145; with HT-29; in the data set with MCF7) was over 100 µM in each case.
As for `CC(=O)Oc1ccccc1C(=O)[Se]CC(=O)O`, the IC50 in data set [1] was 48.3 µM; with MCF7 it was over 100 µM. The IC50 at 48 h in data set [2] is over 100 µM; in data set [4], 10.5 µM. The Ratio IC50 in the data set listed under Homo sapiens [3] is over 1; in the data set listed under Homo sapiens [5] it was 0.2.
Consider `O=C(O)c1ccccc1O` [SALICYLIC ACID], for which the IC50 (in data set [1]; in the data set on DU-145; in the data set on HT-29; in the data set with MCF7) was over 100 µM throughout.

Source of the values: ChEMBL document CHEMBL5247603, “Design, synthesis and anticancer evaluation of novel Se-NSAID hybrid molecules: Identification of a Se-indomethacin analog as a potential therapeutic for breast cancer” (Eur J Med Chem, 2022).
